Publication PMC2908238 (Journal of neurochemistry, 2010)

How the values were obtained:
[1] = Electron microscopy, morphology of assemblies; assay type: physicochemical; conditions: EM, 10 µM peptide, pH 7.4, 25°C, agitation 200 rpm; for Morphology after 72 h of incubation: 72 h (Aβ40 analogues)
How it was run: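 Peptide from HFIP films, dissolved in 60 mM NaOH, diluted with water, sonicated 1 min, adjusted to 10 µM in 20 mM sodium phosphate pH 7.4; incubated 25°C with 200 rpm orbital shaking. Aliquots adsorbed 20 min on glow-discharged carbon-coated Formvar grids, wicked, fixed 2.5% glutaraldehyde 4 min, stained 1% uranyl acetate 3 min, air-dried; transmission EM.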

Dynamic light scattering = assay type: physicochemical; conditions: 10 µM peptide, pH 7.4, filtered 20 nm, quiescent incubation
How it was run: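 HFIP-treated peptide films dissolved in 60 mM NaOH, diluted with water, sonicated 1 min, then brought to 10 µM in 20 mM sodium phosphate, pH 7.4. Passed through 20-nm filter before first reading; kept at room temperature, no agitation, up to 14 days. 633-nm He-Ne laser, 90° scattering, multitau correlator; size distribution from regularization deconvolution. Representative of two independent experiments.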

[2] = 5 µM, 37°C, without agitation, ref Ciccotosto et al. 2004; cited from earlier work

Substance | Morphology after 72 h of incubation [1] | Morphology after 24 h of incubation ([1]; 24 h (Aβ42 analogues)) | DLS intensity spikes (fibril formation) after 7 days (Dynamic light scattering; 7 days) | Hydrodynamic radius (RH) of particles after 7 days (Dynamic light scattering; DLS, 7 days) | Hydrodynamic radius (RH) of particles after 14 days (Dynamic light scattering; DLS, 14 days) | Morphology initially and after 72 h of incubation [2]
Aβ40: wild-type amyloid β-protein, 40-residue alloform, synthesized by Fmoc chemistry | did not change | – | – | – | – | –
Aβ42: wild-type amyloid β-protein, 42-residue alloform, synthesized by Fmoc chemistry | – | abundant fibrils | no intensity spikes | the same distribution | 100–200 nm | non-fibrillar morphology
[Val^35]Aβ40: Aβ40 analogue with Met^35 substituted by Val | mixture of oligomers and fibrils | – | – | – | – | –
